Measurements reported in ChEMBL document CHEMBL4732237, “Discovery of 4-alkoxy-2-aryl-6,7-dimethoxyquinolines as a new class of topoisomerase I inhibitors endowed with potent in vitro anticancer activity” (2021).

The molecules below were run on NCI-H226 (assay: Growth inhibition of human NCI-H226 cells incubated for 48 hrs by sulforhodamine B assay).
Format: functional
Summary of the method: (§1)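 NCI five-dose screen (0.01–100 µM; five concentrations plus control). Cells grown in RPMI 1640/5% FBS/2 mM L-glutamine and preincubated 24 h, with time-zero plates TCA-fixed. Drug exposure 48 h at 37 °C, followed by SRB protein staining and reading at 515 nm. GI50 is the concentration at [(Ti-Tz)/(C-Tz)]×100 = 50.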

**Q.** Which GI50 does the source give for `COc1cc2nc(-c3ccc(Cl)cc3)cc(OCCCN3CCCC3)c2cc1OC` here?
**A.** 898 nM

These molecules were tested on UACC-62 (assay: Growth inhibition of human UACC-62 cells incubated for 48 hrs by sulforhodamine B assay).
Format: functional
Summary of the method: (§2)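 NCI five-dose assay, with drug stocks in DMSO diluted in medium to five concentrations (10-fold or ½-log series). Cells in RPMI 1640/5% FBS were pre-incubated 24 h, and time-zero plates were TCA-fixed at drug addition. After 48 h at 37 °C, cells were TCA-fixed, SRB-stained and read at 515 nm. GI50 is from [(Ti-Tz)/(C-Tz)]×100 = 50, TGI from Ti = Tz, and LC50 from [(Ti-Tz)/Tz]×100 = -50.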

**Q.** Which GI50 does the source give for `COc1cc2nc(-c3ccc(Cl)cc3)cc(OCCCN3CCCC3)c2cc1OC` here?
**A.** 2030 nM

Each molecule was assayed on SF-295 (assay: Growth inhibition of human SF-295 cells incubated for 48 hrs by sulforhodamine B assay).
Format: functional
Summary of the method: as §1

**Q.** How did the GI50 turn out when `COc1cc2nc(-c3ccc(Cl)cc3)cc(OCCCN3CCCC3)c2cc1OC` was run?
**A.** 1220 nM

Each molecule was assayed on SK-MEL-28 (assay: Growth inhibition of human SK-MEL-28 cells incubated for 48 hrs by sulforhodamine B assay).
Format: functional
Summary of the method: as §1

**Q.** For `COc1cc2nc(-c3ccc(Cl)cc3)cc(OCCCN3CCCC3)c2cc1OC`, which GI50 is on record?
**A.** 1480 nM

Each molecule was assayed on UO-31 (assay: Growth inhibition of human UO-31 cells incubated for 48 hrs by sulforhodamine B assay).
Format: functional
Summary of the method: as §2

**Q.** `COc1cc2nc(-c3ccc(Cl)cc3)cc(OCCCN3CCCC3)c2cc1OC` was tested. Which GI50 did it give?
**A.** 1720 nM

The molecules below were run on OVCAR-3 (assay: Growth inhibition of human OVCAR-3 cells incubated for 48 hrs by sulforhodamine B assay).
Format: functional
Summary of the method: as §1

**Q.** For `COc1cc2nc(-c3ccc(Cl)cc3)cc(OCCCN3CCCC3)c2cc1OC`, which GI50 is on record?
**A.** 2710 nM

Each molecule was assayed on DU-145 (assay: Growth inhibition of human DU-145 cells incubated for 48 hrs by sulforhodamine B assay).
Format: functional
Summary of the method: (§3)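 NCI five-dose screen covering 0.01–100 µM, prepared as 10-fold or ½-log dilutions from DMSO stock. Cells in RPMI 1640 with 5% FBS were exposed for 48 h at 37 °C after 24 h preincubation. Adherent cells were fixed with TCA (final 10%) and suspension cells were settled before fixing. Stain was SRB, read at 515 nm. GI50 = 50% reduction in net protein increase versus control, with Tz taken at drug addition.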

**Q.** How did the GI50 turn out when `COc1cc2nc(-c3ccc(Cl)cc3)cc(OCCCN3CCCC3)c2cc1OC` was run?
**A.** 2150 nM

What follows are molecules tested on HOP-92 (assay: Growth inhibition of human HOP-92 cells incubated for 48 hrs by sulforhodamine B assay).
Format: functional
Summary of the method: as §3

**Q.** `COc1cc2nc(-c3ccc(Cl)cc3)cc(OCCCN3CCCC3)c2cc1OC` was tested. Which GI50 did it give?
**A.** 850 nM

What follows are molecules tested on TK-10 (assay: Growth inhibition of human TK-10 cells incubated for 48 hrs by sulforhodamine B assay).
Format: functional
Summary of the method: as §2

**Q.** How did the GI50 turn out when `COc1cc2nc(-c3ccc(Cl)cc3)cc(OCCCN3CCCC3)c2cc1OC` was run?
**A.** 2330 nM

These molecules were tested on OVCAR-5 (assay: Growth inhibition of human OVCAR-5 cells incubated for 48 hrs by sulforhodamine B assay).
Format: functional
Summary of the method: as §1

**Q.** Which GI50 does the source give for `COc1cc2nc(-c3ccc(Cl)cc3)cc(OCCCN3CCCC3)c2cc1OC` here?
**A.** 1030 nM

Each molecule was assayed on HCT-116 (assay: Growth inhibition of human HCT-116 cells incubated for 48 hrs by sulforhodamine B assay).
Format: functional
Summary of the method: as §3

**Q.** `COc1cc2nc(-c3ccc(Cl)cc3)cc(OCCCN3CCCC3)c2cc1OC` was tested. Which GI50 did it give?
**A.** 699 nM

What follows are molecules tested on A549 (assay: Growth inhibition of human A549 cells incubated for 48 hrs by sulforhodamine B assay).
Format: functional
Summary of the method: as §3

**Q.** For `COc1cc2nc(-c3ccc(Cl)cc3)cc(OCCCN3CCCC3)c2cc1OC`, which GI50 is on record?
**A.** 1520 nM

What follows are molecules tested on T47D (assay: Growth inhibition of human T47D cells incubated for 48 hrs by sulforhodamine B assay).
Format: functional
Summary of the method: as §2

**Q.** How did the GI50 turn out when `COc1cc2nc(-c3ccc(Cl)cc3)cc(OCCCN3CCCC3)c2cc1OC` was run?
**A.** 1020 nM

The molecules below were run on UACC-257 (assay: Growth inhibition of human UACC-257 cells incubated for 48 hrs by sulforhodamine B assay).
Format: functional
Summary of the method: as §2

**Q.** `COc1cc2nc(-c3ccc(Cl)cc3)cc(OCCCN3CCCC3)c2cc1OC` was tested. Which GI50 did it give?
**A.** 1960 nM

The molecules below were run on OVCAR-8 (assay: Growth inhibition of human OVCAR-8 cells incubated for 48 hrs by sulforhodamine B assay).
Format: functional
Summary of the method: as §1

**Q.** Which GI50 does the source give for `COc1cc2nc(-c3ccc(Cl)cc3)cc(OCCCN3CCCC3)c2cc1OC` here?
**A.** 1190 nM

The molecules below were run on Malme-3M (assay: Growth inhibition of human Malme-3M cells incubated for 48 hrs by sulforhodamine B assay).
Format: functional
Summary of the method: as §1

**Q.** How did the GI50 turn out when `COc1cc2nc(-c3ccc(Cl)cc3)cc(OCCCN3CCCC3)c2cc1OC` was run?
**A.** 1680 nM

These molecules were tested on CAKI-1 (assay: Growth inhibition of human CAKI-1 cells incubated for 48 hrs by sulforhodamine B assay).
Format: functional
Summary of the method: as §3

**Q.** Which GI50 does the source give for `COc1cc2nc(-c3ccc(Cl)cc3)cc(OCCCN3CCCC3)c2cc1OC` here?
**A.** 303 nM

What follows are molecules tested on NCI-H322M (assay: Growth inhibition of human NCI-H322M cells incubated for 48 hrs by sulforhodamine B assay).
Format: functional
Summary of the method: as §1

**Q.** Which GI50 does the source give for `COc1cc2nc(-c3ccc(Cl)cc3)cc(OCCCN3CCCC3)c2cc1OC` here?
**A.** 3.36 µM

The molecules below were run on SK-MEL-5 (assay: Growth inhibition of human SK-MEL-5 cells incubated for 48 hrs by sulforhodamine B assay).
Format: functional
Summary of the method: as §1

**Q.** With `COc1cc2nc(-c3ccc(Cl)cc3)cc(OCCCN3CCCC3)c2cc1OC` as the molecule, how does the GI50 read?
**A.** 961 nM

These molecules were tested on MDA-MB-231 (assay: Growth inhibition of human MDA-MB-231 cells incubated for 48 hrs by sulforhodamine B assay).
Format: functional
Summary of the method: as §3

**Q.** `COc1cc2nc(-c3ccc(Cl)cc3)cc(OCCCN3CCCC3)c2cc1OC` was tested. Which GI50 did it give?
**A.** 907 nM

What follows are molecules tested on NCI-H460 (assay: Growth inhibition of human NCI-H460 cells incubated for 48 hrs by sulforhodamine B assay).
Format: functional
Summary of the method: as §1

**Q.** For `COc1cc2nc(-c3ccc(Cl)cc3)cc(OCCCN3CCCC3)c2cc1OC`, which GI50 is on record?
**A.** 823 nM

These molecules were tested on HCC 2998 (assay: Growth inhibition of human HCC 2998 cells incubated for 48 hrs by sulforhodamine B assay).
Format: functional
Summary of the method: as §3

**Q.** With `COc1cc2nc(-c3ccc(Cl)cc3)cc(OCCCN3CCCC3)c2cc1OC` as the molecule, how does the GI50 read?
**A.** 1860 nM
